Assay results reported in ChEMBL document CHEMBL2016444, “Discovery of novel 2-piperidinol-3-(arylsulfonyl)quinoxalines as phosphoinositide 3-kinase α (PI3Kα) inhibitors” (Bioorg Med Chem, 2012).
Calls of active or inactive are those of the source. The calls are words filed in the database; no cut-off is given here.

Legend:
HL-60 = test: Cytotoxicity against human HL60 cells after 72 hrs by MTT assay; type: functional, cell-based; conditions: HL-60, 72 h
How it was run: (§1)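 Cells grown in RPMI-1640 with heat-inactivated 10% FBS, penicillin 100 units/mL, streptomycin, 37 °C, 20% O₂, 5% CO₂. Compounds from 10.0 mg/mL DMSO stocks, diluted. Cells plated 24 h, then exposed to a range of concentrations for 72 h; viable cells read by MTT kit per manufacturer's instructions.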

PC-3 = test: Cytotoxicity against human PC3 cells after 72 hrs by MTT assay; type: functional, cell-based; conditions: PC-3, 72 h; how it was run: as §1
KB = test: Cytotoxicity against human KB cells after 72 hrs by MTT assay; type: functional, cell-based; how it was run: as §1
HCT-116 = test: Cytotoxicity against human HCT116 cells after 72 hrs by MTT assay; type: functional, cell-based; conditions: HCT-116, 72 h; how it was run: as §1
[1] = biological target: T1, Phosphatidylinositol 4,5-bisphosphate 3-kinase catalytic subunit alpha isoform (Homo sapiens, UniProt P42336); test: Inhibition of PI3Kalpha using diC8-PI(4,5)P2 as substrate after 3 hrs by competitive fluorescence polarization assay
How it was run: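 Competitive fluorescence polarization. Buffer includes MgCl₂ and 10 mM DTT, with diC₈-PI(4,5)P₂ as substrate. Incubated 3 h at room temperature, then quenched with chelators. Phosphoinositide binding protein and a fluorophore-labeled phosphoinositide tracer were added, and samples equilibrated 1 h in the dark before reading.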

A549 = test: Cytotoxicity against human A549 cells after 72 hrs by MTT assay; type: functional, cell-based; conditions: A549, 72 h; how it was run: as §1
[2] = biological target: T1, Phosphatidylinositol 4,5-bisphosphate 3-kinase catalytic subunit alpha isoform; test: Inhibition of PI3Kalpha-mediated AKT Ser473 phosphorylation in human PC3 cells at 10 uM after 3 hrs by Western blot analysis; type: cell-based; conditions: PC-3
How it was run: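 PC3 cells exposed to compound for 3 h. Lysates run on SDS–PAGE and probed for pAkt Ser473 by Western blot, with actin as internal control.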

[3] = biological target: T1, Phosphatidylinositol 4,5-bisphosphate 3-kinase catalytic subunit alpha isoform; test: Ratio of IC50 for WR1 to compound IC50 for PI3Kalpha using diC8-PI(4,5)P2 as substrate after 3 hrs by competitive fluorescence polarization assay

T1 sequence (P42336 whole entry, canonical isoform): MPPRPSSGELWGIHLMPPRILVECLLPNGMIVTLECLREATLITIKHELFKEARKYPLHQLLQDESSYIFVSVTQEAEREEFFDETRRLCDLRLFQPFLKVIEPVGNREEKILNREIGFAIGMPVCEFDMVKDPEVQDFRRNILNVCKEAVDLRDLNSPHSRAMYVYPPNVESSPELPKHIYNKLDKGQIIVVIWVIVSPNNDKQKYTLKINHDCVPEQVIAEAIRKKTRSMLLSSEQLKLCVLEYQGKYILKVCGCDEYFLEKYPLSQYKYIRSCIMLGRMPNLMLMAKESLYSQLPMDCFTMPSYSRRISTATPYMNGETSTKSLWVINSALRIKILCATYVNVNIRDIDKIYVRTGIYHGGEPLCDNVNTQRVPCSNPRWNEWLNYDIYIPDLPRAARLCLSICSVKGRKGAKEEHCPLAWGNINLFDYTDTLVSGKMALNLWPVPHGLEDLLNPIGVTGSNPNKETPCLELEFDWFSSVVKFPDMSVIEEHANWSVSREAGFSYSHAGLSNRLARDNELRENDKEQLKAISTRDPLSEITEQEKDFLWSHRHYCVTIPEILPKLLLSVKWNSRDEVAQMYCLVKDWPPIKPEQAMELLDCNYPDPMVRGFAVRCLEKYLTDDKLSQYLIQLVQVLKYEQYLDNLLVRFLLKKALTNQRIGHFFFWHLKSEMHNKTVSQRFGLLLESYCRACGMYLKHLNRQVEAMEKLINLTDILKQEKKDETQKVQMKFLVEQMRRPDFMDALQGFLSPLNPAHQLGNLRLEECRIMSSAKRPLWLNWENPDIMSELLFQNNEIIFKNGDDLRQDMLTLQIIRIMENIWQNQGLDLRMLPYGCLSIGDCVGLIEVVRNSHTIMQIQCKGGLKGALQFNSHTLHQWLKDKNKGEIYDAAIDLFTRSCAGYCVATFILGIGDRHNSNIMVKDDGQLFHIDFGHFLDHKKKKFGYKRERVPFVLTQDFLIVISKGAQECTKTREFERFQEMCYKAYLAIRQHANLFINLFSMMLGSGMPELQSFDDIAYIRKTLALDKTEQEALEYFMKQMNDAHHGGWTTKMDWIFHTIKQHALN

| IC50 [1] [µM] | inhibition [2] | Ratio IC50 [3] | Structure (SMILES) | IC50 (HL-60) [µM] | IC50 (PC-3) [µM] | IC50 (KB) [µM] | IC50 (HCT-116) [µM] | IC50 (A549) [µM] |
| --- | --- | --- | --- | --- | --- | --- | --- | --- |
| > 50 |  |  | O=S(=O)(c1ccccc1)c1nc2ccccc2nc1N1CCc2ccccc2C1 | 0.88 | 5.01 | 26.3 | 18.7 | 19.8 |
| 0.44 |  |  | O=S(=O)(c1ccccc1)c1nc2ccccc2nc1N1CCOCC1 | 4.47 | 18.9 |  | 5.35 | 12.6 |
|  |  |  | O=S(=O)(c1ccc(Br)cc1)c1nc2ccccc2nc1N1CCCC1 | 6.07 | > 50 | > 50 | 37.7 | > 50 |
|  |  |  | COc1ccc(S(=O)(=O)c2nc3ccccc3nc2N2CCCC(O)C2)cc1 (stereo unspecified) | 3.05 | 3.41 | 2.12 | 3.52 | 2.18 |
|  |  |  | COc1ccc(S(=O)(=O)c2nc3ccccc3nc2N2CCC(O)CC2)cc1 | 3.23 | 9.73 | 8.06 | 4.69 | 5.11 |
|  |  |  | Cc1ccc(S(=O)(=O)c2nc3ccccc3nc2N2CCC(O)CC2)cc1 | 4.05 | 9.52 | 6.14 | 5.44 | 4.02 |
| 0.025 | Active |  | O=S(=O)(c1ccc(Br)cc1)c1nc2ccccc2nc1N1CCC(O)CC1 | 0.34 | 2.02 | 2.32 | 1.65 | 0.95 |
|  |  |  | O=S(=O)(c1ccc(Br)cc1)c1nc2ccccc2nc1N1CCCC(O)C1 (stereo unspecified) | 3.43 | 3.69 | 3.72 | 2.11 | 2.1 |
|  |  |  | O=S(=O)(c1ccccc1)c1nc2ccccc2nc1N1CCCC(O)C1 (stereo unspecified) | 3.02 | 2.1 | 3.59 | 1.39 | 0.31 |
| 0.079 |  | 6 | O=S(=O)(c1ccccc1)c1nc2ccccc2nc1N1CCC(O)CC1 | 2.9 | 4.98 | 5.36 | 1.87 | 2.06 |
|  |  |  | COc1ccc(S(=O)(=O)c2nc3ccccc3nc2N2CCCC2)cc1 | 16 | > 50 | > 50 | > 50 | > 50 |
|  |  |  | O=S(=O)(c1ccc(F)cc1)c1nc2ccccc2nc1N1CCc2ccccc2C1 | 4.08 | 9.23 | 35.4 | 16.6 | 22.9 |
|  |  |  | Cc1ccc(S(=O)(=O)c2nc3ccccc3nc2N2CCc3ccccc3C2)cc1 | 3.61 | 22.4 | 32.1 | 39 | > 50 |
|  |  |  | Cc1ccc(S(=O)(=O)c2nc3ccccc3nc2N2CCCC(O)C2)cc1 (stereo unspecified) | 6.08 | 5.33 | 6.08 | 3.27 | 1.35 |
|  |  |  | O=S(=O)(c1ccc(F)cc1)c1nc2ccccc2nc1N1CCC(O)CC1 | 1.45 | 2.01 | 9.58 | 1.34 | 20.2 |
|  |  |  | O=S(=O)(c1ccc(F)cc1)c1nc2ccccc2nc1N1CCCC1 | 12.8 | 12.4 | 30.1 | 20.6 | 31.1 |
| 21.8 |  |  | O=S(=O)(c1ccccc1)c1nc2ccccc2nc1N1CCCC1 | 3.46 | 20.8 | 35.8 | 24.2 | 34.8 |
|  |  |  | O=S(=O)(c1ccc(F)cc1)c1nc2ccccc2nc1N1CCCC(O)C1 (stereo unspecified) | 2.62 | 2.13 | 18.3 | 5.5 | 8.17 |
|  |  |  | Cc1ccc(S(=O)(=O)c2nc3ccccc3nc2N2CCCC2)cc1 | 9.72 | > 50 | > 50 | > 50 | > 50 |
|  |  |  | O=S(=O)(c1ccc(Br)cc1)c1nc2ccccc2nc1N1CCc2ccccc2C1 | 2.61 | > 50 | > 50 | > 50 | > 50 |
|  |  |  | COc1ccc(S(=O)(=O)c2nc3ccccc3nc2N2CCc3ccccc3C2)cc1 | 3.69 | > 50 | > 50 | 22.1 | > 50 |
